Measured values from ChEMBL document CHEMBL4177755, “Combating Drug-Resistant Fungi with Novel Imperfectly Amphipathic Palindromic Peptides” (J Med Chem, 2018).

Legend:
Escherichia coli [1] = assay: Antibacterial activity against Escherichia coli ATCC 25922 after 24 hrs; type: functional; conditions: ATCC 25922, 24 h
Summary of the method: (§1)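 Broth microdilution. Mid-log bacteria in MHB at a final (0.5−1) × 10^5 CFU/mL were mixed with equal volumes of peptide serially diluted in 0.2% BSA. Plates were incubated 24 h at 37 °C and read at A492. MIC is the lowest concentration inhibiting 95% of growth. Each test was repeated at least 3 times.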

Escherichia coli [2] = assay: Antibacterial activity against Escherichia coli 1005 after 24 hrs; type: functional; conditions: Escherichia coli, 1005, 24 h; summary of the method: as §1
Salmonella typhimurium = assay: Antibacterial activity against Salmonella typhimurium ATCC 14028 after 24 hrs; type: functional, Salmonella enterica subsp. enterica serovar Typhimurium; conditions: Salmonella enterica, ATCC 14028, 24 h; summary of the method: as §1
Staphylococcus aureus [3] = assay: Antibacterial activity against Staphylococcus aureus ATCC 29213 after 24 hrs; type: functional; conditions: ATCC 29213, 24 h
Summary of the method: (§2)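 Modified NCCLS broth microdilution. Mid-log bacteria at (0.5−1) × 10^5 CFU/mL in MHB were mixed 1:1 with peptide serially diluted in 0.2% BSA and incubated 24 h at 37 °C. Absorbance was read at 492 nm; MIC is the lowest concentration inhibiting 95% of growth. At least 3 repeats.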

[4] = tested on: Staphylococcus epidermidis; assay: Antibacterial activity against Staphylococcus epidermidis ATCC 12228 after 24 hrs; type: functional; conditions: ATCC 12228, 24 h; summary of the method: as §1
Staphylococcus aureus [5] = assay: Antibacterial activity against Staphylococcus aureus ATCC 25923 after 24 hrs; type: functional; conditions: ATCC 25923, 24 h; summary of the method: as §2
Escherichia coli [6] = assay: Bactericidal activity against Escherichia coli ATCC 25922; type: functional; conditions: read-out: MBC99.9
Summary of the method: (§3)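 Wells from the 24 h, 37 °C MHB microdilution plates (bacteria at a final (0.5−1) × 10^5 CFU/mL; peptide diluted in 0.2% BSA) were plated on agar and incubated overnight. MBC is the lowest concentration killing >99.9% of cells. Each test was reproduced at least 3 times.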

Escherichia coli [7] = assay: Bactericidal activity against Escherichia coli 1005; type: functional; conditions: read-out: MBC99.9; summary of the method: as §3
[8] = Bactericidal activity against Salmonella pullorum ATCC 7913; type: functional, Salmonella enterica subsp. enterica serovar Pullorum; conditions: Salmonella enterica, read-out: MBC99.9; summary of the method: as §3
Staphylococcus aureus [9] = assay: Bactericidal activity against Staphylococcus aureus ATCC 29213; type: functional; conditions: read-out: MBC99.9; summary of the method: as §3
[10] = tested on: Staphylococcus epidermidis; assay: Bactericidal activity against Staphylococcus epidermidis ATCC 12228; type: functional; conditions: read-out: MBC99.9; summary of the method: as §3
Candida albicans [11] = assay: Antifungal activity against Candida albicans SP3903 after 48 hrs by broth microdilution method; type: functional; conditions: SP3903, 48 h
Summary of the method: (§4)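 Modified CLSI M27-A2 broth microdilution. Yeast at (0.5−1) × 10^3 CFU/mL in MOPS-buffered RPMI 1640 was mixed 1:1 with peptide serially diluted in 0.2% BSA and incubated 48 h at 28 °C. Absorbance was read at 492 nm; MIC is the lowest concentration inhibiting 95% of growth. Triplicate, three biological replicates.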

Candida albicans [12] = assay: Antifungal activity against Candida albicans SP3902 after 48 hrs by broth microdilution method; type: functional; conditions: SP3902, 48 h; summary of the method: as §4
Candida albicans [13] = assay: Antifungal activity against Candida albicans SP3876 after 48 hrs by broth microdilution method; type: functional; conditions: SP3876, 48 h; summary of the method: as §4
Candida albicans [14] = assay: Antifungal activity against fluconazole-resistant Candida albicans 56452 after 48 hrs by broth microdilution method; type: functional; conditions: Candida albicans, 56452, 48 h; summary of the method: as §4
Candida albicans [15] = assay: Antifungal activity against fluconazole-resistant Candida albicans 56214 after 48 hrs by broth microdilution method; type: functional; conditions: Candida albicans, 56214, 48 h; summary of the method: as §4
Candida albicans [16] = assay: Antifungal activity against Candida albicans 14936 after 48 hrs by broth microdilution method; type: functional; conditions: Candida albicans, 14936, 48 h; summary of the method: as §4
Candida tropicalis [17] = assay: Antifungal activity against Candida tropicalis cgmcc 2.1975 after 48 hrs by broth microdilution method; type: functional; conditions: cgmcc 2.1975, 48 h
Summary of the method: (§5)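 Modified CLSI M27-A2 broth microdilution. Yeast were suspended in MOPS-buffered RPMI 1640 at a final (0.5−1) × 10^3 CFU/mL and mixed 1:1 with peptide serially diluted in 0.2% BSA. Plates were incubated 48 h at 28 °C and read at A492. MIC is the lowest concentration giving 95% inhibition. Run in triplicate with three biological replicates.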

Pichia kudriavzevii = assay: Antifungal activity against Candida krusei cgmcc 2.1857 after 48 hrs by broth microdilution method; type: functional; conditions: cgmcc 2.1857, 48 h; summary of the method: as §5
Candida albicans [18] = assay: Fungicidal activity against Candida albicans cgmcc 2.2086 after 96 hrs; type: functional; conditions: cgmcc 2.2086, 96 h, read-out: MFC99.9
Summary of the method: (§6)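 After the 48 h, 28 °C broth microdilution in MOPS-buffered RPMI 1640 (inoculum (0.5−1) × 10^3 CFU/mL), 50 μL from each well was plated on YM agar for a further 48 h at 28 °C. MFC is the lowest concentration killing at least 99.9% of cells. Triplicate, three biological replicates.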

Candida albicans [19] = assay: Fungicidal activity against Candida albicans SP3876 after 96 hrs; type: functional; conditions: SP3876, 96 h, read-out: MFC99.9; summary of the method: as §6
Candida albicans [20] = assay: Fungicidal activity against Candida albicans isolated from alveolar fluid after 96 hrs; type: functional; conditions: read-out: MFC99.9; summary of the method: as §6
Candida albicans [21] = assay: Fungicidal activity against fluconazole-resistant Candida albicans 17546 after 96 hrs; type: functional; conditions: Candida albicans, 17546, 96 h; read-out: MFC99.9; summary of the method: as §6
Candida tropicalis [22] = assay: Fungicidal activity against Candida tropicalis cgmcc 2.1975 after 96 hrs; type: functional; conditions: cgmcc 2.1975, 96 h, read-out: MFC99.9
Summary of the method: (§7)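 Wells from the 48 h, 28 °C RPMI 1640/MOPS microdilution plates were plated on YM agar and incubated a further 48 h at 28 °C. MFC is the lowest concentration killing at least 99.9% of cells. Run in triplicate with three biological replicates.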

Candida parapsilosis = assay: Fungicidal activity against Candida parapsilosis cgmcc 2.3989 after 96 hrs; type: functional; conditions: Lodderomyces parapsilosis, cgmcc 2.3989, 96 h; read-out: MFC99.9; summary of the method: as §7
Escherichia coli [23] = assay: Antibacterial activity against Escherichia coli ATCC 25922 after 18 hrs in presence of KCl by broth dilution method; type: functional; conditions: ATCC 25922, 18 h
Escherichia coli [24] = assay: Antibacterial activity against Escherichia coli ATCC 25922 after 18 hrs in presence of FeCl3 by broth dilution method; type: functional; conditions: ATCC 25922, 18 h
Candida albicans [25] = assay: Antifungal activity against Candida albicans cgmcc 2.2086 in presence of NaCl by broth dilution method; type: functional
Candida albicans [26] = assay: Antifungal activity against Candida albicans cgmcc 2.2086 in presence of MgCl2 by broth dilution method; type: functional
Candida albicans [27] = assay: Antifungal activity against Candida albicans cgmcc 2.2086 in presence of ZnCl2 by broth dilution method; type: functional
Candida albicans [28] = assay: Antifungal activity against Candida albicans cgmcc 2.2086 in presence of FeCl3 by broth dilution method; type: functional
Candida albicans [29] = assay: Antifungal activity against Candida albicans 58288 after 48 hrs by broth microdilution method; type: functional; conditions: Candida albicans, 58288, 48 h; summary of the method: as §4
Candida albicans [30] = assay: Fungicidal activity against Candida albicans 58288 after 96 hrs; type: functional; conditions: Candida albicans, 58288, 96 h; read-out: MFC99.9; summary of the method: as §6

Substance | MIC95 (Escherichia coli [1]) | MIC95 (Escherichia coli [2]) | MIC95 (Salmonella typhimurium) | MIC95 (Staphylococcus aureus [3]) | MIC95 [4] | MIC95 (Staphylococcus aureus [5]) | MBC (Escherichia coli [6]) | MBC (Escherichia coli [7]) | MBC [8] | MBC (Staphylococcus aureus [9]) | MBC [10] | MIC95 (Candida albicans [11]) | MIC95 (Candida albicans [12]) | MIC95 (Candida albicans [13]) | MIC95 (Candida albicans [14]) | MIC95 (Candida albicans [15]) | MIC95 (Candida albicans [16]) | MIC95 (Candida tropicalis [17]) | MIC95 (Pichia kudriavzevii) | MFC (Candida albicans [18]) | other results
H-RWRWWWRWR-NH2 | 4 µM | 2 µM | 4 µM | 4 µM | 4 µM | 4 µM | 4 µM | 4 µM | 8 µM | 16 µM | 8 µM | 8 µM | 8 µM | 4 µM | 4 µM | 4 µM | 8 µM | 2 µM | 4 µM | 16 µM | MFC (Candida albicans [19]): 4 µM; MFC (Candida albicans [20]): 16 µM; MFC (Candida albicans [21]): 2 µM; MFC (Candida tropicalis [22]): 2 µM; MFC (Candida parapsilosis): 32 µM; MIC (Escherichia coli [23]): 4 µM; MIC (Escherichia coli [24]): 4 µM; MIC (Candida albicans [25]): 16 µM; MIC (Candida albicans [26]): 8 µM; MIC (Candida albicans [27]): 8 µM; MIC (Candida albicans [28]): 8 µM; MIC95 (Candida albicans [29]): 4 µM; MFC (Candida albicans [30]): 8 µM
H-RFRFFFRFR-NH2 | 4 µM | 4 µM | 4 µM | 4 µM | 4 µM | 4 µM | 8 µM | 8 µM | 8 µM | 8 µM | 8 µM | 4 µM | 4 µM | 8 µM | 4 µM | 8 µM | 8 µM | 2 µM | 4 µM | 16 µM | MFC (Candida albicans [19]): 8 µM; MFC (Candida albicans [20]): 16 µM; MFC (Candida albicans [21]): 4 µM; MFC (Candida tropicalis [22]): 4 µM; MFC (Candida parapsilosis): 32 µM; MIC (Escherichia coli [23]): 4 µM; MIC (Escherichia coli [24]): 4 µM; MIC (Candida albicans [25]): 32 µM; MIC (Candida albicans [26]): 16 µM; MIC (Candida albicans [27]): 8 µM; MIC (Candida albicans [28]): 8 µM; MIC95 (Candida albicans [29]): 8 µM; MFC (Candida albicans [30]): 16 µM
H-RIRIIIRIR-NH2 | 8 µM | 4 µM | 4 µM | 4 µM | 4 µM | 4 µM | 8 µM | 8 µM | 16 µM | 8 µM | 8 µM | 2 µM | 2 µM | 1 µM | 4 µM | 2 µM | 2 µM | 2 µM | 2 µM | 8 µM | MFC (Candida albicans [19]): 1 µM; MFC (Candida albicans [20]): 8 µM; MFC (Candida albicans [21]): 2 µM; MFC (Candida tropicalis [22]): 4 µM; MFC (Candida parapsilosis): 16 µM; MIC (Escherichia coli [23]): 8 µM; MIC (Escherichia coli [24]): 8 µM; MIC (Candida albicans [25]): 16 µM; MIC (Candida albicans [26]): 4 µM; MIC (Candida albicans [27]): 4 µM; MIC (Candida albicans [28]): 4 µM; MIC95 (Candida albicans [29]): 2 µM; MFC (Candida albicans [30]): 4 µM
H-RWWRRWRRWWR-NH2 | 16 µM | 8 µM | 8 µM | 4 µM | 4 µM | 8 µM | 16 µM | 8 µM | 8 µM | 8 µM | 8 µM | 2 µM | 4 µM | 2 µM | 8 µM | 4 µM | 4 µM | 2 µM | 2 µM | 8 µM | MFC (Candida albicans [19]): 2 µM; MFC (Candida albicans [20]): 8 µM; MFC (Candida albicans [21]): 4 µM; MFC (Candida tropicalis [22]): 4 µM; MFC (Candida parapsilosis): 32 µM; MIC (Escherichia coli [23]): 16 µM; MIC (Escherichia coli [24]): 16 µM; MIC (Candida albicans [25]): 16 µM; MIC (Candida albicans [26]): 8 µM; MIC (Candida albicans [27]): 4 µM; MIC (Candida albicans [28]): 4 µM; MIC95 (Candida albicans [29]): 2 µM; MFC (Candida albicans [30]): 8 µM
H-RRFRFFFRFRR-NH2 | 4 µM | 4 µM | 4 µM | 4 µM | 4 µM | 8 µM | 4 µM | 4 µM | 4 µM | 8 µM | 4 µM | 2 µM | 4 µM | 4 µM | 4 µM | 4 µM | 4 µM | 1 µM | 2 µM | 16 µM | MFC (Candida albicans [19]): 4 µM; MFC (Candida albicans [20]): 8 µM; MFC (Candida albicans [21]): 2 µM; MFC (Candida tropicalis [22]): 2 µM; MFC (Candida parapsilosis): 32 µM; MIC (Escherichia coli [23]): 4 µM; MIC (Escherichia coli [24]): 4 µM; MIC (Candida albicans [25]): 16 µM; MIC (Candida albicans [26]): 4 µM; MIC (Candida albicans [27]): 4 µM; MIC (Candida albicans [28]): 4 µM; MIC95 (Candida albicans [29]): 2 µM; MFC (Candida albicans [30]): 8 µM
